# Source: PubChem BioAssay
# Hits are enriched below; roughly 1.3% of the tested compounds scored in any of these assays.
# NR2E3 ag-1 – activates human photoreceptor nuclear receptor NR2E3. Q9Y5X4. GST-NR2E3/biotin-RetCOR TR-FRET, 1536-well. inhibition of corepressor binding, % at 4.78 µM. 320,000 tested, 0.12% active. AID 2300;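 active = percent inhibition above the cutoff of mean plus 3 SD of all tested compounds, set per screening campaign, cut at about 20% in these data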;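 note: 0% = DMSO wells and 100% = biotin wells as full block of FRET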
#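 Material – GST-tagged NR2E3 plus biotinylated RetCOR corepressor · Quantity – NR2E3 fusion 1.35 nM · Times – 5 h incubation at 4 °C · Medium – pH 7.5 Tris-based buffer · Technique – TR-FRET, Eu(K)-anti-GST donor, streptavidin-D2 acceptor, ex 340, em 617/671 nm · Benchmarks – high control biotin, low control 0.6% DMSO · Format – 1536-well plates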
# EP2 antag – inhibitors of human EP2 prostaglandin E2 receptor | P43116 | C6 glioma cells expressing human EP2, cAMP TR-FRET; cells stimulated with saturating PGE2 | inhibition, % at 25 µM | 260,000 tested, 0.52% active;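 active = percent inhibition above 40 after rounding to a whole number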;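 note: rat C6 glioma host cells with rolipram phosphodiesterase inhibitor present; the protocol text gives 20 µM as final concentration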
# Target sequence (P43116 whole entry, looked up): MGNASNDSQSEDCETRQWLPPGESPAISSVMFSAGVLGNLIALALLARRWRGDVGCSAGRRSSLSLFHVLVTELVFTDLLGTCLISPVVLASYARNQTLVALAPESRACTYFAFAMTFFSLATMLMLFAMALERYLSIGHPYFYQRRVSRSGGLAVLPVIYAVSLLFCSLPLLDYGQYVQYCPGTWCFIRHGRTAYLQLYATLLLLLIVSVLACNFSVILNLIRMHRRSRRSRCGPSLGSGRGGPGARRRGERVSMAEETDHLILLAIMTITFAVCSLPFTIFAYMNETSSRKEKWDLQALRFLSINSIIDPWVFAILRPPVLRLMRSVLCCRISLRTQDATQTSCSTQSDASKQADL
# JMJD2C inh – blocks human GASC-1 demethylase activity | GST-JMJD2C(1-420) H3K9me3 demethylation, DELFIA europium | inhibition, % at 2.35 µM | 330,000 tested, 0.069% active;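 active = more than half of a compound's replicate wells show inhibition beyond 50%, single wells judged on their own value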;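 note: signal counts dimethyl H3K9 product captured on neutravidin plate; 0% = median of DMSO wells and 100% = 0.3 times that DMSO median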
# Furin inh – blocks human furin protease activity | purified furin, fluorogenic substrate cleavage | inhibition, % at 20 µM or 30 µM | 220,000 tested, 0.061% active; in the data active = inhibition above about 25%
# NR2E3 ag-2 – human photoreceptor-specific nuclear receptor agonism; Q9Y5X4; CHO-S Gal4-NCOR/VP16-NR2E3 two-hybrid, luciferase; inhibition of corepressor binding, % at 3.98 µM; 360,000 tested, 0.35% active; AID 602229;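 active = inhibition above the mean of all tested compounds plus 3 SD, cut at about 70% in these data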;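 note: 0% = DMSO with NR2E3 transfected cells and 100% = cells lacking NR2E3 construct; higher means lower luciferase signal from less NR2E3 corepressor binding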
# EP2 mod – EP2 receptor (human) modulation; P43116; EP2-expressing cells, cAMP HTRF FRET, PGE2 co-stimulation; induction, % at 25 µM; 260,000 tested, 0.83% active; AID 940;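 active = compounds whose cAMP rise, as percent of the full-agonist control response, exceeds 60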;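 note: rat C6 glioma line stably carrying human EP2 under a CMV promoter; the protocol text gives 20 µM as final concentration; 100% = response of wells given 1 µM PGE2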
# NR2E3 ag conf – confirmation of human NR2E3 agonists; shares compounds with NR2E3 ag-2; AID 624378; 2,300 tested, 51% active; inhibition, % at 3.98 µM; CHO-S mammalian two-hybrid NR2E3-NCOR, luciferase luminescence;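 active = average inhibition above a cutoff equal to the mean inhibition of all tested compounds plus one SD, cut at about 70% in these data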;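 note: 0% = DMSO in NR2E3 cells and 100% = DMSO in cells lacking NR2E3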
# GAL4-VP16 luc – counter-screen for NR2E3 agonists: GAL4-VP16 reporter inhibitors. CHO-S GAL4-VP16 luciferase reporter, luminescence. 2,300 tested, 29% active. shares compounds with NR2E3 ag-2. inhibition, % at 3.98 µM;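 active = mean inhibition above a cutoff equal to the average over all tested compounds plus one standard deviation, cut at about 70% in these data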;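 note: luciferase from a UAS reporter driven by GAL4-VP16 transactivation; 0% = DMSO with VP16-transfected cells and 100% = DMSO with cells lacking VP16; higher means less reporter light so more repression of VP16 activity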
# Starred values were filed as active, the others as inactive; / = not tested or not shown.
SMILES,NR2E3 ag-1,EP2 antag,JMJD2C inh,Furin inh,NR2E3 ag-2,EP2 mod,NR2E3 ag conf,GAL4-VP16 luc
Cc1cc(C)c(C(=O)/C=C/c2cccc3ccccc23)c(=O)[nH]1,-1,11,-24,-12,63,-28,14,31
O=C(CSc1ncc(-c2ccc(Cl)cc2)[nH]1)Nc1ccc(S(=O)(=O)NC2CCCC2)cc1,/,33,/,/,/,-47,/,/
CC(=NNC(=S)Nc1ccc(C)cc1)c1ccccn1,/,/,/,/,71*,/,-24,5
CCC1Sc2ccc(S(=O)(=O)Nc3ccc(OC)c(OC)c3)cc2NC1=O (stereo unspecified),0,/,42,/,88*,/,81*,57
CCN(CC)CC(O)CN(c1ccccc1)S(=O)(=O)c1ccc2ccccc2c1 (stereo unspecified),-1,/,-14,/,22,/,/,/
Cc1ccc(Nc2nc(NCc3ccccc3)nc3ccsc23)c(C)c1,/,/,/,/,57,/,42,50
c1cc2c(cc1-c1cnc3n1CCC3)OCCO2,2,12,-3,-17,56,5,66,3
N#C/C(=N\Nc1ccccc1Cl)C(=O)c1ccccc1,-1,/,3,-14,47,-21,/,/
O=C(Oc1ccnc2cc(Cl)ccc12)N1CCCCCC1,-4,18,4,-17,60,-2,35,32
COC(=O)c1ccc(S(=O)(=O)N2CCC(C)CC2)cc1,/,9,/,/,/,-21,/,/
N#C/C(=N\Nc1cccc(C(F)(F)F)c1)C(=O)c1csc(-c2cccnc2)n1,-1,9,-22,-1,77*,-40,94*,77*
O=C(Nc1ccc2c(c1)OCCO2)C(c1ccnc2ccccc12)N1CCN(c2ccc(C(F)(F)F)cn2)CC1 (stereo unspecified),/,/,/,/,58,/,29,2
CCN1/C(=C/C=C/c2sc3ccccc3[n+]2CC)Sc2ccccc21,1,/,-26,/,20,/,/,/
CC(=O)Nc1cc(-c2ccccc2)nn1Cc1ccc(Cl)cc1,2,12,6,-18,3,-39,/,/
O=C(Nc1ccc(Cl)c(Cl)c1)c1ccc(Cl)c(Cl)c1,1,7,10,-14,-117,-9,/,/
COc1ccc(NC(=O)N(C2CCCCC2)C(C)c2cccnc2)c(OC)c1 (stereo unspecified),0,15,-8,-5,-14,-22,/,/
Cc1noc(C)c1COC(=O)c1cccc(S(=O)(=O)N2CCCCCC2)c1,-1,12,/,-4,62,-2,45,58
O=C(CCl)Nc1c(C(=O)Nc2ccc3c(c2)OCCO3)oc2ccccc12,2,/,13,/,51,/,-101,-8
O=S(=O)(NCc1ccccc1)c1ccc(-c2cnc(C3CC3)o2)cc1,-2,/,-44,/,18,/,/,/
COc1ccc(N2CCN(C(=O)c3ccc(CNS(=O)(=O)c4ccc(C)cc4)cc3)CC2)cc1,1,/,-5,/,43,/,/,/
CCN(CC(=O)Nc1cccc(OC)c1)c1ncnc2sc(C)c(C)c12,-1,3,10,-19,71*,1,88*,71*
COCC(=O)N(Cc1ccccc1)c1ccccn1,2,10,-5,-12,-3,17,/,/
CC[C@@H](C(=O)[C@@H](C)[C@@H](O)[C@H](C)CCc1ccc(C)c(O)c1C(=O)O)[C@H]1O[C@](CC)([C@H]2CC[C@](O)(CC)[C@H](C)O2)C[C@@H]1C,2,/,-50,/,104*,/,98*,91*
CC(C(=O)O)[C@H]1CCC2C3CC=C4C[C@@H](O)CC[C@]4(C)C3CC[C@@]21C (stereo partly specified),/,13,/,/,/,18,/,/
Cc1ccc(C2/C(=C(/O)c3cnn(-c4ccccc4)c3C)C(=O)C(=O)N2CCCN2CCOCC2)o1 (stereo unspecified),2,3,34,-21,/,0,/,/
SMILES,NR2E3 ag-1,EP2 antag,JMJD2C inh,Furin inh,NR2E3 ag-2,EP2 mod,NR2E3 ag conf,GAL4-VP16 luc
CCOC(=O)C1=Nc2ccccc2C1=[N+]=[N-],1,9,3,-7,97*,-4,42,79*
CC1C(=O)C(C)C(c2ccco2)NC1c1ccco1 (stereo unspecified),1,6,9,-19,-5,13,/,/
CCc1ccc([C@@H]2CC=C(C(=O)O)[C@H](c3ccc(Cl)cc3)N2S(=O)(=O)c2ccc(C)cc2)cc1,4,/,5,/,76*,/,56,40
Cc1ccc(-c2csc3ncnc(Sc4nnc(CN5CCCCCC5=O)o4)c23)cc1,2,7,20,-18,69,-45,-15,15
CCOc1ccc2nc(NC(=O)C3CCN(c4cnccn4)CC3)sc2c1,0,8,4,-19,53,-5,54,11
CC(C)C[C@@H](CN1CCC[C@@H]1CN1C(=S)NC[C@@H]1Cc1ccc(O)cc1)N1C[C@H](Cc2ccc(O)cc2)N(CC2CCCCC2)C1=S,/,/,/,/,54,/,14,19
Cc1ccc(NS(=O)(=O)c2ccc(C(=O)N3CCN(c4ccccn4)CC3)cc2)cc1,2,9,-1,-18,68,-19,68,54
CC(=O)OC1c2ccccc2C(=O)N1Cc1ccccc1 (stereo unspecified),-2,14,3,-25,75*,6,-1,3
O=C(Nc1ccccc1)Nc1cc(OCC(F)(F)F)cc(OCC(F)(F)F)c1,/,0,-10,-7,64,-16,31,40
CCOC(=O)C1=C(C)OC(N)=C(C#N)C1c1cccs1 (stereo unspecified),0,11,-19,-12,-8,33,/,/
COc1cccc2c1C(=O)c1c(O)c3c(c(O)c1C2=O)C[C@@](O)(C(C)=O)C[C@@H]3O[C@H]1C[C@H](N)[C@H](O)[C@H](C)O1,/,/,/,1,-86,0,/,/
CCOc1ccc2[nH]c(=O)c(CN(C(=S)NCCOC)C3CCCC3)cc2c1,/,11,/,/,/,-6,/,/
C[C@@H]1CN([C@H](C)CO)C(=O)CCCn2nncc2CO[C@H]1CN(C)C(=O)Nc1ccc2c(c1)OCO2,/,/,/,/,-35,/,/,/
Cc1cccc(OC(=O)NCCOC(=O)N(O)c2ccc(Cl)cc2)c1,3,3,-6,-8,81*,4,83*,71*
O=C(OC(c1ccccc1)c1nccc2ccccc12)c1ccccc1 (stereo unspecified),/,/,/,/,75*,/,71*,31
Cc1ccc(-c2nc3c(c(=O)[nH]c(=O)n3Cc3ccccc3)n2C)s1,-1,2,8,-22,/,-3,/,/
O=[N+]([O-])c1cc(S(=O)(=O)Nc2cccc(C(F)(F)F)c2)ccc1-n1nnc2ccccc21,8,8,-5,-14,96*,-4,98*,87*
CCOC(=O)c1cnc2ccc(OCC)cc2c1N1CCN(c2ccccc2OC)CC1,1,11,5,-18,-13,26,/,/
